Experimental data from ChEMBL document CHEMBL3808357, “Discovery of N-(3-((1-Isonicotinoylpiperidin-4-yl)oxy)-4-methylphenyl)-3-(trifluoromethyl)benzamide (CHMFL-KIT-110) as a Selective, Potent, and Orally Available Type II c-KIT Kinase Inhibitor for Gastrointestinal Stromal Tumors (GISTs)” (J Med Chem, 2016).
Activity calls are given as the source filed them. No cut-off for these calls is given here.

How the values were obtained:
[1] = target: Mast/stem cell growth factor receptor Kit (Homo sapiens) (UniProt P10721); assay: Inhibition of cKIT in human GIST882 cells assessed as suppression of ERK phosphorylation at T202/Y204 up to 10 uM after 2 hrs by Western blot analysis; assay type: cell-based
[2] = target: Mast/stem cell growth factor receptor Kit (Homo sapiens) (UniProt P10721); assay: Inhibition of cKIT autophosphorylation at Y703 in human GIST48B cells up to 10 uM after 2 hrs by Western blot analysis; assay type: cell-based
[3] = target: Mast/stem cell growth factor receptor Kit (Homo sapiens) (UniProt P10721); assay: Inhibition of cKIT autophosphorylation at Y823 in human GIST48B cells up to 10 uM after 2 hrs by Western blot analysis; assay type: cell-based
[4] = target: Mast/stem cell growth factor receptor Kit (Homo sapiens) (UniProt P10721); assay: Inhibition of cKIT in human GIST48B cells assessed as suppression of S6K phosphorylation at T389 up to 10 uM after 2 hrs by Western blot analysis; assay type: cell-based
[5] = system: GISTT1; assay: Induction of apoptosis in human GISTT1 cells assessed as caspase 3 cleavage up to 3 uM after 48 hrs by Western blot analysis; assay type: functional, cell-based
[6] = system: GIST882; assay: Induction of apoptosis in human GIST882 cells assessed as caspase 3 cleavage up to 3 uM after 72 hrs by Western blot analysis; assay type: functional, cell-based
[7] = system: GIST48B; assay: Induction of apoptosis in human GIST48B cells assessed as PARP cleavage up to 3 uM after 72 hrs by Western blot analysis; assay type: functional, cell-based
[8] = Cell cycle arrest in human GISTT1 cells at 0.3 to 3 uM after 24 hrs by propidium iodide/RNase staining based flow cytometric analysis; assay type: functional
Method in brief: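 Cells were then fixed in 70% cold ethanol at −20 °C overnight, stained with PI/RNase buffer and analysed by flow cytometry.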

[9] = AUC(0 to infinity) in Sprague-Dawley rat plasma at 1 mg/kg, iv; assay type: ADME, organism-based; parameters: dose 1 mg/kg, time infinity, route intravenous
Method in brief: (§1)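 Male Sprague-Dawley rats, 8 weeks old, fasted overnight, dosed iv or orally. Formulation was 5% DMSO/40% PEG400/55% saline at 1 mg/mL. Blood (~0.2 mL) was drawn from the jugular vein into heparin. Sampling: iv at 1 min to 8 h; oral at 5 min to 24 h. Plasma was separated by centrifugation at 2−8 °C and stored at −80 °C.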

[10] = Half life in Sprague-Dawley rat plasma at 1 mg/kg, iv; assay type: ADME, organism-based; method in brief: as §1
[11] = system: Rattus norvegicus; assay: Apparent volume of distribution in Sprague-Dawley rat plasma at 10 mg/kg, po; assay type: ADME, organism-based; settings: in vivo; method in brief: as §1
[12] = Cmax in Sprague-Dawley rat plasma at 1 mg/kg, iv; assay type: ADME, organism-based; parameters: dose 1 mg/kg, route intravenous; method in brief: as §1
[13] = Oral bioavailability in Sprague-Dawley rat plasma at 10 mg/kg; assay type: ADME, organism-based
Method in brief: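 Male Sprague–Dawley rats, 8 weeks old, six in total, fasted overnight; compound dissolved in 5% DMSO/40% PEG400/55% saline (1 mg/mL dosing solution), given iv or orally. About 0.2 mL jugular blood taken with heparin at 1 min–8 h (iv) or 5 min–24 h (oral); plasma separated at 2–8 °C and stored at −80 °C before analysis.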

[14] = Antitumor activity against human GISTT1 cells xenografted in nu/nu mouse assessed as tumor growth inhibition at 50 mg/kg/day administered through oral gavage after 21 days; assay type: functional; settings: 504 h, read-out: TGI
Method in brief: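 Female nu/nu mice, 6 weeks old, received 5 × 10⁶ GIST-T1 cells in PBS/Matrigel (1:1) subcutaneously in the right flank. At 100−200 mm³, six mice per group were dosed daily by oral gavage at 25, 50 or 100 mg/kg/d in 0.5% methylcellulose/0.4% Tween80, or vehicle. Tumor volume was taken as (W²×L)/2, with body weight and tumor measured daily. Tumors were stained for Ki67 (IHC, 1:50 antibody) and by TUNEL.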

[15] = target: T1, Platelet-derived growth factor receptor beta (Homo sapiens, UniProt P09619); assay: Inhibition of PDGFRbeta phosphorylation at Y857 in human GIST882 cells up to 10 uM after 2 hrs by Western blot analysis; assay type: cell-based
Method in brief: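 Cells were washed in cold PBS, lysed in RIPA and immunoblotted for phospho and total proteins, including pPDGFRα Y849/PDGFRβ Y857 and β-actin.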

[16] = target: Macrophage colony-stimulating factor 1 receptor (Homo sapiens, UniProt P07333); assay: Inhibition of His-tagged recombinant human CSF1R expressed in baculovirus expression system after 1 hr by Z-lyte assay
[17] = target: T1, Platelet-derived growth factor receptor beta; assay: Inhibition of N-terminal GST-tagged recombinant human PDGFRbeta (amino acids 557-end) expressed in baculovirus infected insect Sf9 cells using Poly(4:1 Glu, Tyr) peptide as substrate after 1 hr by promega ADP-glo assay
Method in brief: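 ADP-Glo luminescence assay. PDGFRβ (10 ng/μL, 9 μL) with poly(Glu4,Tyr1) substrate (0.4 μg/μL) and 100 μM ATP, serially diluted inhibitor, 1 h at 37 °C. ADP-Glo reagent was added for 40 min, then detection reagent for 30 min. IC50 was taken from the dose−response fit.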

[18] = Antiproliferative activity against mouse BAF3 cells; assay type: cell-based
[19] = system: Mast/stem cell growth factor receptor Kit (Homo sapiens), P10721 [N822K]; assay: Inhibition of Tel-fused cKIT N822K mutant (unknown origin) transfected in mouse BAF3 cells assessed as decrease in cell proliferation after 72 hrs by celltiter-glo/CCK8 assay; assay type: cell-based
[20] = system: Mast/stem cell growth factor receptor Kit (Homo sapiens), P10721 [T670I]; assay: Inhibition of Tel-fused cKIT T670I mutant (unknown origin) transfected in mouse BAF3 cells assessed as decrease in cell proliferation after 72 hrs by celltiter-glo/CCK8 assay; assay type: cell-based
Method in brief: (§2)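 Stable BaF3 lines made by retroviral transduction with mutagenized TEL-KIT MSCV vectors, puromycin selection 48 h, then gradual IL-3 withdrawal until IL-3-independent; grown in RPMI 1640 with 10% FBS. Cells at 1 to 3 × 10⁴ cells/mL exposed to a concentration series for 72 h; viability read by CellTiter-Glo luminescence or CCK-8 absorbance (450/655 nm); GI50 from triplicate testing.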

[21] = target: Mast/stem cell growth factor receptor Kit (Homo sapiens) (UniProt P10721); assay: Inhibition of Tel-fused cKIT L567P mutant (unknown origin) transfected in mouse BAF3 cells assessed as decrease in cell proliferation after 72 hrs by celltiter-glo/CCK8 assay; assay type: cell-based
[22] = system: Mast/stem cell growth factor receptor Kit (Homo sapiens), P10721 [V559D,T670I]; assay: Inhibition of Tel-fused cKIT T670I/V559D double mutant (unknown origin) transfected in mouse BAF3 cells assessed as decrease in cell proliferation after 72 hrs by celltiter-glo/CCK8 assay; assay type: cell-based; method in brief: as §2
[23] = Antiproliferative activity against human BCR-ABL dependent MEG01 cells assessed as reduction in cell viability after 72 hrs by celltiter-glo/CCK8 assay; assay type: functional; settings: MEG-01, 72 h
[24] = Antiproliferative activity against FLT3-ITD dependent human MOLM14 cells assessed as reduction in cell viability after 72 hrs by celltiter-glo/CCK8 assay; assay type: functional; settings: MOLM-14, 72 h
Method in brief: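 Cells were seeded at 1 to 3 × 10⁴ cells/mL with serial compound concentrations and incubated 72 h at 37 °C, 5% CO₂. Viability was read by CellTiter-Glo luminescence or CCK-8 absorbance (450/655 nm). GI50 values are from triplicate testing. GIST-T1 and CHO were grown in DMEM/10% FBS; GIST-882, GIST-48B and MV4-11 in IMDM/10% FBS; other lines in RPMI 1640/10% FBS.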

Sequence of Mast/stem cell growth factor receptor Kit (Homo sapiens) (P10721 whole entry, the tested form may be a part): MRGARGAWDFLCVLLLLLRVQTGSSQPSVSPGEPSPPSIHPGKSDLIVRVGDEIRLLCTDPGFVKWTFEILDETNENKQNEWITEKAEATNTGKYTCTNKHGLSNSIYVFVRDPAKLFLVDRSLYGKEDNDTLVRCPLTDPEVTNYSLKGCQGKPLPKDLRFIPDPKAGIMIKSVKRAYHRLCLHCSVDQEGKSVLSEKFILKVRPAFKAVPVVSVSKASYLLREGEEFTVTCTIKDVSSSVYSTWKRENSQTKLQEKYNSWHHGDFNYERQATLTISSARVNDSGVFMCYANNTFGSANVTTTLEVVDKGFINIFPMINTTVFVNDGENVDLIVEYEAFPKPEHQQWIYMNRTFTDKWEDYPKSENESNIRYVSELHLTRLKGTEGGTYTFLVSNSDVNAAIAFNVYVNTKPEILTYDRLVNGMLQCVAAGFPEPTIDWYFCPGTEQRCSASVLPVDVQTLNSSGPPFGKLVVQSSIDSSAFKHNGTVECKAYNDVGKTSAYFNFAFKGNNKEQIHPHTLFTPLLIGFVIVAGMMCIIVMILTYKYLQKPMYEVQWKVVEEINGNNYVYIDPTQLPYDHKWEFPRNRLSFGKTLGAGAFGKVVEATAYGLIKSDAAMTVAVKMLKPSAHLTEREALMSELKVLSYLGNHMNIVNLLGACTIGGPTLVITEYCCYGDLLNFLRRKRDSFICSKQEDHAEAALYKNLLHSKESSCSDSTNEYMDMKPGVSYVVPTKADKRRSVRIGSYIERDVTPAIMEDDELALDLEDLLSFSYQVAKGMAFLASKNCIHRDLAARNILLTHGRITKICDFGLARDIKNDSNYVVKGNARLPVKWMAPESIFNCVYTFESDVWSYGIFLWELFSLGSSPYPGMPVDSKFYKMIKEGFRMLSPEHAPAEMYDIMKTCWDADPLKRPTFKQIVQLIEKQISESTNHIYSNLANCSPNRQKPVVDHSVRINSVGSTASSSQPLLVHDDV
T1 sequence (P09619 whole entry): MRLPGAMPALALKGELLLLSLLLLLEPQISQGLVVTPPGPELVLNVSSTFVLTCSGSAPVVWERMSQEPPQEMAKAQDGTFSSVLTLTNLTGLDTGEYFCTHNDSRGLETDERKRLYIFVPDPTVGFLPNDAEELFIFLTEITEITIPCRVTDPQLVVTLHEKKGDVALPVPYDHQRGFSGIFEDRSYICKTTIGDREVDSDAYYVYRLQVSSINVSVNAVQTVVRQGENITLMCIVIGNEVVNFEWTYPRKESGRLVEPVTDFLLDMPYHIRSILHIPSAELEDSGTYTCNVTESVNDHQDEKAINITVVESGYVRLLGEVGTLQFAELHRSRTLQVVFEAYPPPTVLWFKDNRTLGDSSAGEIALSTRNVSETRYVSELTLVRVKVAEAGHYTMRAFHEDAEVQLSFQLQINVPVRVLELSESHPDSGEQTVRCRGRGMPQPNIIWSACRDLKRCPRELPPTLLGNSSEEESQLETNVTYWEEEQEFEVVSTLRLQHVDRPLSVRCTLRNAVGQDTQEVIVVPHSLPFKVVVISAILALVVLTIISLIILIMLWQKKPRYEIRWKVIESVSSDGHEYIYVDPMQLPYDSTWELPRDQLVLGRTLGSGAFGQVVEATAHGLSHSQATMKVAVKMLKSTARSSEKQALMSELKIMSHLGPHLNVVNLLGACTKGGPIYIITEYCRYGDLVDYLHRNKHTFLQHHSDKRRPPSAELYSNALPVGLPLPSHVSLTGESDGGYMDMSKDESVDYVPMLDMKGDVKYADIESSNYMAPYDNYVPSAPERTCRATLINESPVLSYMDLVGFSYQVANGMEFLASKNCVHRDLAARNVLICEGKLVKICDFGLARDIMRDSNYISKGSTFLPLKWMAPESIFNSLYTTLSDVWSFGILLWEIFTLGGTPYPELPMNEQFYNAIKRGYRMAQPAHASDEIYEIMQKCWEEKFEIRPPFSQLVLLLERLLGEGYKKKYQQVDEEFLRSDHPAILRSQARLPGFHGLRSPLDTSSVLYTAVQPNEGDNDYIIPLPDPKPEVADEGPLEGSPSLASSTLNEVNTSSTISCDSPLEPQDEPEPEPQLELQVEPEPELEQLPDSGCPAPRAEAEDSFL
Sequence of Mast/stem cell growth factor receptor Kit (Homo sapiens), P10721 [T670I] (P10721 whole entry T670I, the tested form may be a part): as the sequence (P10721 whole entry, the tested form may be a part) above, with T670I counted along it
Sequence of Macrophage colony-stimulating factor 1 receptor (P07333 whole entry, the tested form may be a part): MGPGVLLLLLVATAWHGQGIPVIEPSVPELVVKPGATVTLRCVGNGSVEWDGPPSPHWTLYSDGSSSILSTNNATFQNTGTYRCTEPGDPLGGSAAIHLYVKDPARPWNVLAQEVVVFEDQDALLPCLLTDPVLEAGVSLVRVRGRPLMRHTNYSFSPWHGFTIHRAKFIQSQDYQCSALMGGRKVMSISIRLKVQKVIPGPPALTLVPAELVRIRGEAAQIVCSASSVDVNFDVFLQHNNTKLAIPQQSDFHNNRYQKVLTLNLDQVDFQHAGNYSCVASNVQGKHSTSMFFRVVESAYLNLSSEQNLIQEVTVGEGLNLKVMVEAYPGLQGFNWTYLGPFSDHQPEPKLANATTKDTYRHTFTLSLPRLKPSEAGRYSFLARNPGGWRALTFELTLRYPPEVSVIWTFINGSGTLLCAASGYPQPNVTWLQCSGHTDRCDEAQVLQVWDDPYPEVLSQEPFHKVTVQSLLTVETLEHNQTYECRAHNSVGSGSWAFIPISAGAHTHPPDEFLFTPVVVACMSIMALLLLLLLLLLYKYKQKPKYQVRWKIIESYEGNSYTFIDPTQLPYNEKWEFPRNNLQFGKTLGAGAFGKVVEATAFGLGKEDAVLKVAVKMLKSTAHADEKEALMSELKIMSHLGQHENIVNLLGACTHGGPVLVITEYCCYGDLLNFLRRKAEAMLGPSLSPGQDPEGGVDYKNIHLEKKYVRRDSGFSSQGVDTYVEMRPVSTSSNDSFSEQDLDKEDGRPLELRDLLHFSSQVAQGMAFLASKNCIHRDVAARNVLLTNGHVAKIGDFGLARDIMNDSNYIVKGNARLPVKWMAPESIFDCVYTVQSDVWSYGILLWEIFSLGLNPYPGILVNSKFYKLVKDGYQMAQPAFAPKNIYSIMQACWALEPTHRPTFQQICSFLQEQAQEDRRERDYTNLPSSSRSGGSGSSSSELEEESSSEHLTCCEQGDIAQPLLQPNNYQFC
Sequence of Mast/stem cell growth factor receptor Kit (Homo sapiens), P10721 [V559D,T670I] (P10721 whole entry V559D/T670I, the tested form may be a part): as the sequence (P10721 whole entry, the tested form may be a part) above, with V559D, T670I counted along it
Sequence of Mast/stem cell growth factor receptor Kit (Homo sapiens), P10721 [N822K] (P10721 whole entry N822K, the tested form may be a part): as the sequence (P10721 whole entry, the tested form may be a part) above, with N822K counted along it

With `Cc1ccc(NC(=O)c2cccc(C(F)(F)F)c2)cc1OC1CCN(C(=O)c2ccncc2)CC1` the inhibition [1] was “Active”, the inhibition [2] was “Active” and the inhibition [3] was “inactive”. The inhibition [4] was “inactive”, the Activity [5] was “Active” and the Activity [6] was “Active”. For the same compound, the Activity [7] was “inactive”, the Activity [8] was “Active” and the AUC(0-inf) [9] was 202 ng·h/mL. It also gave a half-life [10] of 27.1 min, a Vz [11] of 76.407 L/kg and a Cmax [12] of 511 ng/mL. For the same compound, the bioavailability [13] was 36.1%, the inhibition in vivo at 50 mg/kg/day [14] was 35% and the inhibition [15] was “Active”. For the same compound, the IC50 [16] was 0.133 µM, the IC50 [17] was 0.12 µM and the GI50 [18] was > 10 µM. The GI50 [19] was 1.06 µM, the GI50 [20] was 8.24 µM and the GI50 [21] was 0.15 µM. The GI50 [22] was 5.31 µM, the GI50 [23] was 7.43 µM and the GI50 [24] was > 10 µM.
